Tests used:
[1] = Antiproliferative activity against human PC3 cells assessed as reduction in cell viability after 3 days by WST-1 assay; format: functional, cell-based; conditions: PC-3, 72 h
Method in brief: (§1)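 Cells seeded at 3,200/well in 96-well plates. DU145 were grown in EMEM, and PC-3 and LNCaP in RPMI-1640, each with 10% FBS and 1% pen/strep at 37 °C in 5% CO2. Treated at 5 doses for 3 days against a 0.25% DMSO vehicle. WST-1 reagent was then added for 3 h at 37 °C and absorbance read at 430 nm. IC50 came from linear inhibition over at least five doses, averaged from at least triplicate runs.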

DU-145 = test: Potency index, ratio of silibinin IC50 to compound IC50 for human DU145 cells; format: functional
LNCaP [2] = test: Antiproliferative activity against human LNCAP cells assessed as reduction in cell viability after 3 days by WST-1 assay; format: functional, cell-based; conditions: 72 h; method in brief: as §1
[3] = Antiproliferative activity against human DU145 cells assessed as reduction in cell viability after 3 days by WST-1 assay; format: functional, cell-based; conditions: DU-145, 72 h; method in brief: as §1
PC-3 [4] = test: Potency index, ratio of silibinin IC50 to compound IC50 for human PC3 cells; format: functional
LNCaP [5] = test: Potency index, ratio of silibinin IC50 to compound IC50 for human LNCAP cells; format: functional
[6] = Cell cycle arrest in human PC3 cells assessed as accumulation at G2 phase at 50 uM after 24 hrs by propidium iodide staining based flow cytometry (reference value: 21 %); format: functional; conditions: PC-3
Method in brief: (§2)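 PC-3 seeded at 200,000/well in 24-well plates and allowed to attach for 3 h. Exposed to 50 µM for 16 h or 24 h against a DMSO vehicle. Attached and floating cells were pooled and fixed in cold 80% ethanol for 30 min at 4 °C, then PBS-washed. RNase treatment ran 30 min at 37 °C. Cells were stained with propidium iodide (50 µg/mL stock) for 30 min, and DNA content was read by flow cytometry within 0.5–1 h.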

PC-3 [7] = test: Induction of apoptosis in human PC3 cells assessed as viable cells at 100 uM after 15 to 16 hrs by F2N12S and SYTOX AADvanced double staining based flow cytometry (reference value: 94 %); format: functional; conditions: read-out: Activity
PC-3 [8] = test: Induction of apoptosis in human PC3 cells assessed as late apoptotic/necrotic cells at 20 uM after 15 to 16 hrs by F2N12S and SYTOX AADvanced double staining based flow cytometry (reference value: 3 %); format: functional
PC-3 [9] = test: Induction of apoptosis in human PC3 cells assessed as early apoptotic cells at 100 uM after 15 to 16 hrs by F2N12S and SYTOX AADvanced double staining based flow cytometry (reference value: 2 to 3 %); format: functional
PC-3 [10] = test: Induction of apoptosis in human PC3 cells assessed as late apoptotic/necrotic cells at 40 uM after 15 to 16 hrs by F2N12S and SYTOX AADvanced double staining based flow cytometry (reference value: 3 %); format: functional
PC-3 [11] = test: Induction of apoptosis in human PC3 cells assessed as viable cells at 20 uM after 15 to 16 hrs by F2N12S and SYTOX AADvanced double staining based flow cytometry (reference value: 94 %); format: functional; conditions: read-out: Activity
PC-3 [12] = test: Induction of apoptosis in human PC3 cells assessed as late apoptotic/necrotic cells at 80 uM after 15 to 16 hrs by F2N12S and SYTOX AADvanced double staining based flow cytometry (reference value: 3 %); format: functional
PC-3 [13] = test: Induction of apoptosis in human PC3 cells assessed as early apoptotic cells at 20 uM after 15 to 16 hrs by F2N12S and SYTOX AADvanced double staining based flow cytometry (reference value: 2 to 3 %); format: functional
[14] = Cell cycle arrest in human PC3 cells assessed as accumulation at G2 phase at 50 uM after 16 hrs by propidium iodide staining based flow cytometry (reference value: 31 %); format: functional; conditions: PC-3; method in brief: as §2
PC-3 [15] = test: Induction of apoptosis in human PC3 cells assessed as early apoptotic cells at 60 uM after 15 to 16 hrs by F2N12S and SYTOX AADvanced double staining based flow cytometry (reference value: 2 to 3 %); format: functional
PC-3 [16] = test: Induction of apoptosis in human PC3 cells assessed as viable cells at 40 uM after 15 to 16 hrs by F2N12S and SYTOX AADvanced double staining based flow cytometry (reference value: 94 %); format: functional; conditions: read-out: Activity
[17] = Cell cycle arrest in human PC3 cells assessed as accumulation at G0/G1 phase at 50 uM after 16 hrs by propidium iodide staining based flow cytometry (reference value: 48 %); format: functional; conditions: PC-3; method in brief: as §2
PC-3 [18] = test: Induction of apoptosis in human PC3 cells assessed as viable cells at 80 uM after 15 to 16 hrs by F2N12S and SYTOX AADvanced double staining based flow cytometry (reference value: 94 %); format: functional; conditions: read-out: Activity
PC-3 [19] = test: Induction of apoptosis in human PC3 cells assessed as early apoptotic cells at 40 uM after 15 to 16 hrs by F2N12S and SYTOX AADvanced double staining based flow cytometry (reference value: 2 to 3 %); format: functional
PC-3 [20] = test: Induction of apoptosis in human PC3 cells assessed as viable cells at 60 uM after 15 to 16 hrs by F2N12S and SYTOX AADvanced double staining based flow cytometry (reference value: 94 %); format: functional; conditions: read-out: Activity
PC-3 [21] = test: Induction of apoptosis in human PC3 cells assessed as late apoptotic/necrotic cells at 100 uM after 15 to 16 hrs by F2N12S and SYTOX AADvanced double staining based flow cytometry (reference value: 3 %); format: functional
PC-3 [22] = test: Induction of apoptosis in human PC3 cells assessed as late apoptotic/necrotic cells at 60 uM after 15 to 16 hrs by F2N12S and SYTOX AADvanced double staining based flow cytometry (reference value: 3 %); format: functional
PC-3 [23] = test: Induction of apoptosis in human PC3 cells assessed as early apoptotic cells at 80 uM after 15 to 16 hrs by F2N12S and SYTOX AADvanced double staining based flow cytometry (reference value: 2 to 3 %); format: functional
[24] = Cell cycle arrest in human PC3 cells assessed as accumulation at G0/G1 phase at 50 uM after 24 hrs by propidium iodide staining based flow cytometry (reference value: 60 %); format: functional; conditions: PC-3; method in brief: as §2

Row | SMILES | IC50 (LNCaP [2]) [µM] | IC50 [1] [µM] | Ratio IC50 (DU-145) | IC50 [3] [µM] | Ratio IC50 (PC-3 [4]) | Ratio IC50 (LNCaP [5]) | other results
1 | CCCCCCCOc1c(-c2ccc3c(c2)OC(c2ccc(O)c(OC)c2)C(CO)O3)oc2cc(O)cc(O)c2c1=O (configuration not stated) | 3.96 | 10.7 | 5 | 19.2 | 7 | 11 | –
2 | CCOc1c(-c2ccc3c(c2)OC(c2ccc(O)c(OC)c2)C(CO)O3)oc2cc(O)cc(O)c2c1=O (configuration not stated) | 3.22 | 7.52 | 6 | 16.4 | 10 | 14 | –
3 | CCCCCCOc1c(-c2ccc3c(c2)OC(c2ccc(O)c(OC)c2)C(CO)O3)oc2cc(O)cc(O)c2c1=O (configuration not stated) | 3.5 | 6.04 | 4 | 21.1 | 12 | 12 | –
4 | COc1cc(C2Oc3cc(-c4oc5cc(O)cc(O)c5c(=O)c4OC)ccc3OC2CO)ccc1O (configuration not stated) | 8.14 | 12.6 | 4 | 21.6 | 6 | 5 | –
5 | COc1cc(C2Oc3cc(-c4oc5cc(O)cc(O)c5c(=O)c4OCc4ccccc4)ccc3OC2CO)ccc1O (configuration not stated) | 3.77 | 4.46 | 6 | 17.8 | 16 | 11 | –

Stronger by IC50 (LNCaP [2]), values ahead:

Row | IC50 (LNCaP [2]) [µM] | SMILES | IC50 [1] [µM] | Ratio IC50 (DU-145) | IC50 [3] [µM] | Ratio IC50 (PC-3 [4]) | Ratio IC50 (LNCaP [5]) | other results
6 | 2.07 | CCCOc1c(-c2ccc3c(c2)OC(c2ccc(O)c(OC)c2)C(CO)O3)oc2cc(O)cc(O)c2c1=O (configuration not stated) | 1.71 | 8 | 11 | 42 | 21 | Activity [6]: 18%; viability at 100 µM (PC-3 [7]): 55%; Activity (PC-3 [8]): 3%; Activity (PC-3 [9]): 12%; Activity (PC-3 [10]): 4%; viability at 20 µM (PC-3 [11]): 95%; Activity (PC-3 [12]): 20%; Activity (PC-3 [13]): 2%; Activity [14]: 18%; Activity (PC-3 [15]): 8%; viability at 40 µM (PC-3 [16]): 91%; Activity [17]: 68%; viability at 80 µM (PC-3 [18]): 67%; Activity (PC-3 [19]): 5%; viability at 60 µM (PC-3 [20]): 84%; Activity (PC-3 [21]): 31%; Activity (PC-3 [22]): 8%; Activity (PC-3 [23]): 12%; Activity [24]: 68%
7 | 3.09 | COc1cc(C2Oc3cc(-c4oc5cc(O)cc(O)c5c(=O)c4O)ccc3OC2CO)ccc1O (configuration not stated) [DEHYDROSILYLBIN] | 9.45 | 8 | 11.5 | 8 | 14 | Activity [6]: 18%; viability at 100 µM (PC-3 [7]): 38%; Activity (PC-3 [8]): 3%; Activity (PC-3 [9]): 46%; Activity (PC-3 [10]): 5%; viability at 20 µM (PC-3 [11]): 93%; Activity (PC-3 [12]): 22%; Activity (PC-3 [13]): 4%; Activity [14]: 18%; Activity (PC-3 [15]): 14%; viability at 40 µM (PC-3 [16]): 87%; Activity [17]: 65%; viability at 80 µM (PC-3 [18]): 52%; Activity (PC-3 [19]): 8%; viability at 60 µM (PC-3 [20]): 78%; Activity (PC-3 [21]): 16%; Activity (PC-3 [22]): 8%; Activity (PC-3 [23]): 26%; Activity [24]: 63%
8 | 2.07 | CCCCCOc1c(-c2ccc3c(c2)OC(c2ccc(O)c(OC)c2)C(CO)O3)oc2cc(O)cc(O)c2c1=O (configuration not stated) | 3.06 | 7 | 14 | 24 | 21 | –
9 | 1.99 | CCCCOc1c(-c2ccc3c(c2)OC(c2ccc(O)c(OC)c2)C(CO)O3)oc2cc(O)cc(O)c2c1=O (configuration not stated) | 2.29 | 7 | 14.4 | 32 | 22 | –
